Data from ChEMBL document CHEMBL1140818, “Triazole derivatives as non-nucleoside inhibitors of HIV-1 reverse transcriptase--structure-activity relationships and crystallographic analysis” (Bioorg Med Chem Lett, 2008).

Legend:
[1] = tested on: Human immunodeficiency virus 1; assay: Antiviral activity against HIV1 in MT4 cells; type: functional, organism-based; details: Human immunodeficiency virus 1, MT4
Summary of the method: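 HIV-1 infectivity assay in MT-4 cells over 5 days, with virus-induced cell death as the read-out. EC50 is the mean of at least two independent experiments.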

[2] = Selectivity index, ratio of EC50 for MT4 cells to EC50 for HIV1; type: cell-based; details: human; for Selectivity index: mt4; for selectivity ratio: MT4 cells, read-out: Selectivity index
Summary of the method: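 Ratio of the cytotoxicity EC50 to the antiviral EC50, both from the 5-day MT-4 assay with virus-induced cell death as the antiviral read-out. Values are means of at least two independent experiments.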

[3] = Partition coefficient, log D of the compound; type: physicochemical; details: octanol/water

Compound	EC50 [1] [µM]	Selectivity index [2]	selectivity ratio [2]	logD [3]
c1ccc(CCSc2nnc(-c3ccsc3)n2Cc2ccccc2)cc1	> 100	Not Active		
c1ccc(Cn2c(SCc3ccccn3)nnc2-c2ccsc2)cc1		Not Active		
c1ccc(Cn2c(SCc3ccncc3)nnc2-c2ccsc2)cc1	41.5		1	
Clc1ccc(CSc2nnc(-c3ccsc3)n2Cc2ccccc2)cc1	51.1		≤ 1	
c1ccc(CSc2nnc(-c3cccs3)n2-c2ccccc2)cc1	> 100	Not Active		
c1ccc(CCn2c(SCc3ccccc3)nnc2-c2cccs2)cc1	> 100	Not Active		
Clc1cccc(Cl)c1CSc1nnc(-c2cccs2)n1Cc1ccccc1	3.45		1.7	
Clc1ccc(CSc2nnc(-c3cccs3)n2Cc2ccccc2)cc1Cl	2.4		3.1	
Clc1ccc(Cn2c(SCc3ccccc3)nnc2-c2cccs2)cc1	> 100			
Clc1ccc(Cn2c(SCc3ccccc3)nnc2-c2cccs2)cc1Cl	> 100	Not Active		
CCCCCCSc1nnc(-c2ccsc2)n1Cc1ccccc1	> 100	Not Active		
Cc1nnc(SCc2ccccc2)n1Cc1ccccc1	23.5		2	
c1ccc(CSc2nnc(-c3ccco3)n2Cc2ccccc2)cc1	4.6		5.2	
c1ccc(CSc2nnc(Cc3cccs3)n2Cc2ccccc2)cc1	> 100	Not Active		
Clc1ccccc1-c1nnc(SCc2ccccc2)n1Cc1ccccc1	2.85		2.9	
CSc1nnc(-c2cccs2)n1Cc1ccccc1	> 100	Not Active		
CCCCCCSc1nnc(-c2cccs2)n1Cc1ccccc1	> 100	Not Active		
N#Cc1ccc(CSc2nnc(-c3cccs3)n2Cc2ccccc2)cc1	23.5		< 1	
Clc1ccccc1CSc1nnc(-c2cccs2)n1Cc1ccccc1	0.44		35.2	
N#Cc1ccc(CSc2nnc(-c3ccsc3)n2Cc2ccccc2)cc1	> 100	Not Active		
Clc1cccc(CSc2nnc(-c3cccs3)n2Cc2ccccc2)c1Cl	0.73		9.1	
Clc1ccccc1CSc1nnc(-c2ccsc2)n1Cc1ccccc1	0.131		62	
Clc1ccc(CSc2nnc(-c3ccsc3)n2Cc2ccccc2)c(Cl)c1	3.3		2.9	
Clc1ccc(Cl)c(CSc2nnc(-c3ccsc3)n2Cc2ccccc2)c1	8.95		1.6	
c1ccc(CCSc2nnc(-c3cccs3)n2Cc2ccccc2)cc1	28.5		≤ 1	

Compound	EC50 [1] [µM]	Selectivity index [2]	selectivity ratio [2]	logD [3]
c1ccc(Cn2c(SCc3cccnc3)nnc2-c2cccs2)cc1	8.3		6	
Clc1cccc(Cl)c1CSc1nnc(-c2ccsc2)n1Cc1ccccc1	> 100	Not Active		
c1ccc(Cn2c(SCc3ccc4ccccc4c3)nnc2-c2ccsc2)cc1	0.58		11.1	
Cn1c(SCc2ccccc2)nnc1-c1cccs1	> 100	Not Active		
c1ccc(Cn2c(SCc3ccncc3)nnc2-c2cccs2)cc1	4.8		15	
COc1ccc(CSc2nnc(-c3cccs3)n2Cc2ccccc2)cc1	3		3.8	
c1ccc(CSc2nnc(-c3cccs3)n2Cc2ccccc2)cc1	3.7		8	3.5
Clc1cccc(CSc2nnc(-c3ccsc3)n2Cc2ccccc2)c1	1.6		6.3	
COc1ccc(Cn2c(SCc3ccccc3)nnc2-c2cccs2)cc1	> 100	Not Active		
c1ccc(Cn2c(SCc3ccccn3)nnc2-c2cccs2)cc1	8.3		5	
Clc1ccc(CSc2nnc(-c3cccs3)n2Cc2ccccc2)cc1	2		5.7	
c1ccc(CSc2nnc(-c3cc4ccccc4s3)n2Cc2ccccc2)cc1	> 100	Not Active		
Clc1ccc(Cl)c(CSc2nnc(-c3cccs3)n2Cc2ccccc2)c1	1		7.9	
c1ccc(Cn2c(SCc3ccc4ccccc4c3)nnc2-c2cccs2)cc1	1.7		5.9	
c1ccc(Cn2c(SCc3cccnc3)nnc2-c2ccsc2)cc1	23		2	
Clc1cccc(CSc2nnc(-c3cccs3)n2Cc2ccccc2)c1	1.7		5.3	
COc1ccc(CSc2nnc(-c3ccsc3)n2Cc2ccccc2)cc1	5.8		1	
Clc1ccc(CSc2nnc(-c3cccs3)n2Cc2ccccc2)c(Cl)c1	1.1		7.7	
CSc1nnc(-c2ccsc2)n1Cc1ccccc1	> 100	Not Active		
c1ccc(CSc2nnc(-c3ccsc3)n2Cc2ccccc2)cc1	9.2		2	
Clc1ccc(CSc2nnc(-c3ccsc3)n2Cc2ccccc2)cc1Cl	4.7		1.2	
c1ccc(CSc2nnc(-c3ccccc3)n2Cc2ccccc2)cc1	10.5		1.1	
Clc1cccc(CSc2nnc(-c3ccsc3)n2Cc2ccccc2)c1Cl	1.3		5	
O=C1Nc2ccc(Cl)cc2C(C#CC2CC2)(C(F)(F)F)O1 (single isomer, unassigned) [EFAVIRENZ]			> 6000	
